# Data reported in ChEMBL document CHEMBL3351368, “Biphenyl-4-carboxylic acid [2-(1H-indol-3-yl)-ethyl]-methylamide (CA224), a nonplanar analogue of fascaplysin, inhibits Cdk4 and tubulin polymerization: evaluation of in vitro and in vivo anticancer activity” (J Med Chem, 2014).
# Active and inactive are the calls of the source.
# What was measured:
# [1] = Oral bioavailability in BALB/c mouse at 10 mg/kg; format: ADME, organism-based; conditions: in vivo
# In short: (§1)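 BALB/c mice given a single dose of 1.0 mg/kg IV or 10 mg/kg orally; plasma concentration followed over time and pharmacokinetic parameters derived from the time-concentration profile.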
# [2] = target: Cyclin-dependent kinase 7/ cyclin H (Homo sapiens) (UniProt P51946+P50613); assay: Inhibition of human CDK7/cyclinH assessed as enzyme activity at 10 uM; format: protein-complex assay
# A549 [3] = assay: Cell cycle arrest in human A549 cells assessed as accumulation of cells at G2/M phase at IC50 concentration after 24 hrs by flow cytometry (reference value: 22%); format: functional
# [4] = Cell cycle arrest in human WI38 cells assessed as accumulation of cells at G2/M phase by flow cytometry; format: functional, cell-based; conditions: WI-38
# [5] = Cell cycle arrest in mouse BNL-CL2 cells assessed as accumulation of cells at S phase at IC50 concentration after 48 hrs by flow cytometry (reference value: 15%); format: functional
# In short: (§2)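 Normal (BNL CL2) and SV40 large T-antigen transformed (BNL SV A.8) mouse embryonic hepatic cells were treated at IC50 or IC70 concentration for 48 h. Analysis was by FACS, with apoptosis taken as % cells in the sub-G1 peak. Untreated cells served as control.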
# NCI-H460 = assay: Induction of apoptosis in p53+, pRb+ human NCI-H460 cells assessed as fragmented nuclei/distrupted cell membrane after 24 hrs by DAPI staining-based flow cytometry; format: functional
# MiaPaCa [6] = assay: Induction in cyclin B1 level in p53His273 mutant, pRb+ human MiaPaCa cells at IC50 concentration after 48 hrs by Western blot analysis; format: functional
# [7] = target: Insulin-like growth factor 1 receptor (Homo sapiens) (UniProt P08069); assay: Inhibition of human IGF-1R assessed as enzyme activity at 10 uM
# [8] = Terminal half life in BALB/c mouse at 1 mg/kg, iv; format: ADME, organism-based; design: dose 1 mg/kg, route intravenous; conditions: in vivo, read-out: beta t1/2 (converted); in short: as §1
# A549 [9] = assay: Induction of apoptosis in p53+, pRb+ human A549 cells assessed as fragmented nuclei/distrupted cell membrane at 1 to 10 uM by DAPI staining-based flow cytometry; format: functional; conditions: TDE = time-dependent effect
# MiaPaCa [10] = assay: Effect on p27 level in p53His273 mutant, pRb+ human MiaPaCa cells at IC50 concentration after 48 hrs by Western blot analysis; format: functional
# [11] = Cell cycle arrest in mouse BNL-SVA.8 cells assessed as accumulation of cells at subG1 phase at IC50 concentration after 48 hrs by flow cytometry (reference value: 0%); format: functional; in short: as §2
# A549 [12] = assay: Cell cycle arrest in human A549 cells assessed as accumulation of cells at S phase at IC50 concentration after 24 hrs by flow cytometry (reference value: 29%); format: functional
# [13] = target: Cyclin-dependent kinase 1/cyclin B1 (Homo sapiens, UniProt P06493); assay: Binding affinity to human CDK1/cyclinB1; format: protein-complex assay
# [14] = target: Mitogen-activated protein kinase 1 (Homo sapiens) (UniProt P28482); assay: Inhibition of human MAPK1 assessed as enzyme activity at 10 uM
# [15] = Solubility in simulated intestinal fluid; format: ADME
# [16] = target: Cyclin-dependent kinase 5/CDK5 activator 1 (Homo sapiens) (UniProt Q00535+Q15078); assay: Inhibition of human CDK5/p35 assessed as enzyme activity at 10 uM; format: protein-complex assay
# Tubulin (Homo sapiens) [17] = target: T1, Tubulin (Homo sapiens) (UniProt P68371+Q9H4B7+P0DPH7+P68366+Q13509+Q71U36+P04350+Q3ZCM7+P07437+P68363+Q9BQE3+Q6PEY2+Q13885+Q9BVA1+Q9BUF5); assay: Inhibition of tubulin (unknown origin) polymerization assessed as decrease in Vmax measured at 5 uM by spectrophotometry; format: protein-complex assay
# In short: (§3)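 Purified tubulin polymerisation followed as absorbance increase over about 4000 s. Vmax (mOD/min) is taken as the read-out, with final polymer mass also noted. Compound is tested at 2.5, 5, 10 and 25 µM alongside untreated control, paclitaxel 10 µM (enhancer) and nocodazole 10 µM (inhibitor). Curves are the average of three independent experiments.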
# [18] = target: Dual specificity mitogen-activated protein kinase kinase 1 (Homo sapiens) (UniProt Q02750); assay: Inhibition of human MEK1 assessed as enzyme activity at 10 uM
# [19] = Cell cycle arrest in mouse BNL-CL2 cells assessed as accumulation of cells at subG1 phase at IC50 concentration after 48 hrs by flow cytometry (reference value: 0%); format: functional; in short: as §2
# [20] = Growth inhibition of p53His273 mut, pRb+ human MiaPaCa cells after 48 hrs by MTT assay; format: functional; conditions: MIA PaCa-2, 48 h
# In short: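 MTT cell proliferation assay. IC50 (µM) was defined as the concentration giving 50% inhibition of cell growth.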
# [21] = target: Glycogen synthase kinase-3 beta (Homo sapiens) (UniProt P49841); assay: Inhibition of human GSK3beta assessed as enzyme activity at 10 uM
# BNL-CL2 = assay: Cell cycle arrest in mouse BNL-CL2 cells assessed as accumulation of cells at G2/M phase at IC70 concentration after 48 hrs by flow cytometry; format: functional, cell-based; in short: as §2
# [22] = Cell cycle arrest in mouse BNL-CL2 cells assessed as accumulation of cells at G0/G1 phase at IC50 concentration after 48 hrs by flow cytometry (reference value: 57%); format: functional; in short: as §2
# [23] = target: CDK6/cyclin D1 (Homo sapiens) (UniProt P24385+Q00534); assay: Inhibition of human CDK6/cyclinD1 assessed as enzyme activity at 10 uM; format: protein-complex assay
# [24] = Solubility in simulated gastric fluid; format: ADME
# [25] = Clearance in BALB/c mouse at 1 mg/kg, iv; format: ADME, organism-based; design: dose 1 mg/kg, route intravenous; conditions: in vivo; in short: as §1
# NCI-H358 [26] = assay: Cell cycle arrest in human NCI-H358 cells assessed as accumulation of cells at G0/G1 phase at IC50 concentration after 18 hrs by flow cytometry in presence of […] uM hydroxyurea for 18 hrs (reference value: 50%); format: functional
# CYP2C9 = CYP2C9 (Homo sapiens, UniProt P11712); assay: Inhibition of human recombinant CYP2C9 at 10 uM; format: ADME
# A549 [27] = assay: Anticancer activity against p53+, pRb+ human A549 cells assessed as reduction in colony formation efficiency at 1.4 uM after 24 hrs by visual count/crystal violet staining method; format: functional; conditions: A549, 24 h
# In short: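 Long-term survival assay. A549 and Calu-1 cells treated with a range of concentrations, colonies counted, efficiency expressed as percent of colonies versus untreated cultures. Means and standard deviations of three independent experiments.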
# NCI-H358 [28] = assay: Cell cycle arrest in human NCI-H358 cells assessed as accumulation of cells at S phase at IC50 concentration after 12 hrs by flow cytometry in presence of nocodazole for 18 hrs (reference value: 10%); format: functional
# Tubulin (Homo sapiens) [29] = target: T1, Tubulin (Homo sapiens); assay: Inhibition of tubulin (unknown origin) polymerization assessed as decrease in Vmax measured at 2.5 uM by spectrophotometry; format: protein-complex assay; in short: as §3
# [30] = Efflux ratio of permeability across basolateral to apical side over apical to basolateral side in human Caco2 cells; format: ADME, cell-based; conditions: Caco-2
# LS174T = assay: Reduction cyclin B1 level in p53+, pRb+ human LS 174T cells at IC50 concentration after 24 hrs by Western blot analysis
# Sequence of Insulin-like growth factor 1 receptor (Homo sapiens) (P08069 31-736 limits assumed): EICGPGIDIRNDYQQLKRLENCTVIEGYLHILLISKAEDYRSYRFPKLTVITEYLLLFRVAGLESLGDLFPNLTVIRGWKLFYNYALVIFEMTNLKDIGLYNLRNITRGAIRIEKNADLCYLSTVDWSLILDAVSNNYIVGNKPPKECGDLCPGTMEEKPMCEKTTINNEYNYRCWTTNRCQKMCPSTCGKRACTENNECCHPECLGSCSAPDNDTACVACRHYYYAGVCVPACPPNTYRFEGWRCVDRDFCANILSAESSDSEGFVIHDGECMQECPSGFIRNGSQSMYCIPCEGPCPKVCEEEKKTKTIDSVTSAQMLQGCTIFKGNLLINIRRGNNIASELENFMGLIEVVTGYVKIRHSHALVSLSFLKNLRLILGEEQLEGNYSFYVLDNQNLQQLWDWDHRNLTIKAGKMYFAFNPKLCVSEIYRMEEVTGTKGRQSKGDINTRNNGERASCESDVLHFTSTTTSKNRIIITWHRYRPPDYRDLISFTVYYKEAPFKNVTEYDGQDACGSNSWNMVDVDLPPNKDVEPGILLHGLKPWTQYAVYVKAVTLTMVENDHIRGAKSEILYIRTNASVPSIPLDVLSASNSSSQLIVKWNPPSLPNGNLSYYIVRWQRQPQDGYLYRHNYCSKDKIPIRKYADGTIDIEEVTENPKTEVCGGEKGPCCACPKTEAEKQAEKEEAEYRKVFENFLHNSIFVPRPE
# Sequence of Insulin-like growth factor 1 receptor (Homo sapiens) (P08069 741-1367 limits assumed): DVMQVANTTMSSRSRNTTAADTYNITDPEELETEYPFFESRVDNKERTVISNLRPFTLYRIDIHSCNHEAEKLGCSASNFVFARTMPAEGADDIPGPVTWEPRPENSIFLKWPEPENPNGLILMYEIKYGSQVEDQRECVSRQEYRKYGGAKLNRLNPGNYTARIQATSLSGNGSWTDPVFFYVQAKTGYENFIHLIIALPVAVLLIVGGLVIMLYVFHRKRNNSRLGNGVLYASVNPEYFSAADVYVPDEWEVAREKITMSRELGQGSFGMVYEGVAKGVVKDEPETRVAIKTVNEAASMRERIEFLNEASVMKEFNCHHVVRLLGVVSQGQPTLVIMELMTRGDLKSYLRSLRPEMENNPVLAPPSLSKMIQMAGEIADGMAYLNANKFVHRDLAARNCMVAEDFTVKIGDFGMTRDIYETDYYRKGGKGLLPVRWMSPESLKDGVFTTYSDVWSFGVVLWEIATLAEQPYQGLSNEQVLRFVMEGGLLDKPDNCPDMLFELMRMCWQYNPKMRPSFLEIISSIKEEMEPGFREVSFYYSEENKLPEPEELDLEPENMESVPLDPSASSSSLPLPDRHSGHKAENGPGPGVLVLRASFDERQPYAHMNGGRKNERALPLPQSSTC
# Sequence of Cyclin-dependent kinase 1/cyclin B1 (P06493 whole entry): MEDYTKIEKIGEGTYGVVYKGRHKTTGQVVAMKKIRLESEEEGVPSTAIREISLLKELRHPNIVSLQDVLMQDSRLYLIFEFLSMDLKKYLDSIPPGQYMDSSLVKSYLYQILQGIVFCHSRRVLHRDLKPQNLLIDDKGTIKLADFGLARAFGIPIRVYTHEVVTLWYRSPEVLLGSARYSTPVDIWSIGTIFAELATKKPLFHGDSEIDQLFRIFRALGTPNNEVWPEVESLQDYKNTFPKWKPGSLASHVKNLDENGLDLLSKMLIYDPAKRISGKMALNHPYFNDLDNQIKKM
# Sequence of Cyclin-dependent kinase 1/cyclin B1 (P14635 whole entry, further chain): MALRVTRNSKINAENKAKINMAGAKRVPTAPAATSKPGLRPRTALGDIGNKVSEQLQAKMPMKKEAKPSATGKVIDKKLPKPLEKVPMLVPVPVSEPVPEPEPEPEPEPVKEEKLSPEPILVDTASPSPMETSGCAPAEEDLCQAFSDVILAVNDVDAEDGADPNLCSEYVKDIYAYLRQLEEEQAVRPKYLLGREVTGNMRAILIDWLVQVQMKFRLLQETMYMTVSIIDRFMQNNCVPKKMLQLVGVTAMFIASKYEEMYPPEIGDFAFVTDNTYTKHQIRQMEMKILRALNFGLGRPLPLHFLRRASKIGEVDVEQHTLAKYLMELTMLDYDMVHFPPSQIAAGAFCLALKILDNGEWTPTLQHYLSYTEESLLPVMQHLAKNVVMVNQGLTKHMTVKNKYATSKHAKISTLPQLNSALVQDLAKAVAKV
# Sequence of Cyclin-dependent kinase 5/CDK5 activator 1 (Homo sapiens) (Q00535 whole entry): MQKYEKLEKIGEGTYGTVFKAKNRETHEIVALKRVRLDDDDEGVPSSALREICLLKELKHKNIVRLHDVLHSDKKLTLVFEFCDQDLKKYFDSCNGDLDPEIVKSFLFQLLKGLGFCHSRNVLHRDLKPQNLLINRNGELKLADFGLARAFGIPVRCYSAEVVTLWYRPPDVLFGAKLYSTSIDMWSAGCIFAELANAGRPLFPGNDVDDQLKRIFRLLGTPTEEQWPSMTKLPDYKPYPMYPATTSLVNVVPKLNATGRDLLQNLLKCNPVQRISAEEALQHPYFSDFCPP
# Sequence of Cyclin-dependent kinase 5/CDK5 activator 1 (Homo sapiens) (Q15078 99-307 partner limits assumed): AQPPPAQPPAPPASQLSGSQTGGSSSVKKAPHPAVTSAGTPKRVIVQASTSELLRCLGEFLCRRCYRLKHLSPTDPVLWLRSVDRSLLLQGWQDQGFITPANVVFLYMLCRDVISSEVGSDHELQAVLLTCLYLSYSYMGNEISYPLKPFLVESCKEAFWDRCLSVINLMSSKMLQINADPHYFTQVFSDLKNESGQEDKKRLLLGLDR
# Sequence of Glycogen synthase kinase-3 beta (Homo sapiens) (P49841 whole entry, looked up): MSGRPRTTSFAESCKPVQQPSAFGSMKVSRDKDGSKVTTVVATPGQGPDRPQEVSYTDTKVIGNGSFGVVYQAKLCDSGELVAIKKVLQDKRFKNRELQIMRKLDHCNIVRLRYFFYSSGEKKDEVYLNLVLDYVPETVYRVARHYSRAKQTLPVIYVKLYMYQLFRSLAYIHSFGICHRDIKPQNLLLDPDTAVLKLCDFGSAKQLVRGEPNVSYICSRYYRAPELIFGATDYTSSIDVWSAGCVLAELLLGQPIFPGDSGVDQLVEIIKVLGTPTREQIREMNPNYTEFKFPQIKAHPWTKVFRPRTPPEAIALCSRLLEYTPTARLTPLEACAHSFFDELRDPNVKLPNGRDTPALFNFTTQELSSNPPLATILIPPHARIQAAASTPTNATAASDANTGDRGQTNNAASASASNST
# Sequence of Dual specificity mitogen-activated protein kinase kinase 1 (Homo sapiens) (Q02750 whole entry): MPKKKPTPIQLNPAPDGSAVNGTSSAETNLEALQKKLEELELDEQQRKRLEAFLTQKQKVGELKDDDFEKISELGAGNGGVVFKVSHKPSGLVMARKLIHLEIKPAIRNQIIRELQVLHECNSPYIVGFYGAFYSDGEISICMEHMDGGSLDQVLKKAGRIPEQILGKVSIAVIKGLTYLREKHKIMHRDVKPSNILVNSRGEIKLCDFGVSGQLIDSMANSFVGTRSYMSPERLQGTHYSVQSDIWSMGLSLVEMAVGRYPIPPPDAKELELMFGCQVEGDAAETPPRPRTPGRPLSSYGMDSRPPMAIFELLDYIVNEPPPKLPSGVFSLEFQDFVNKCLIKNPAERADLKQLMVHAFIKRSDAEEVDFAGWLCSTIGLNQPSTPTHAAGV
# Sequence of CYP2C9 (P11712 whole entry): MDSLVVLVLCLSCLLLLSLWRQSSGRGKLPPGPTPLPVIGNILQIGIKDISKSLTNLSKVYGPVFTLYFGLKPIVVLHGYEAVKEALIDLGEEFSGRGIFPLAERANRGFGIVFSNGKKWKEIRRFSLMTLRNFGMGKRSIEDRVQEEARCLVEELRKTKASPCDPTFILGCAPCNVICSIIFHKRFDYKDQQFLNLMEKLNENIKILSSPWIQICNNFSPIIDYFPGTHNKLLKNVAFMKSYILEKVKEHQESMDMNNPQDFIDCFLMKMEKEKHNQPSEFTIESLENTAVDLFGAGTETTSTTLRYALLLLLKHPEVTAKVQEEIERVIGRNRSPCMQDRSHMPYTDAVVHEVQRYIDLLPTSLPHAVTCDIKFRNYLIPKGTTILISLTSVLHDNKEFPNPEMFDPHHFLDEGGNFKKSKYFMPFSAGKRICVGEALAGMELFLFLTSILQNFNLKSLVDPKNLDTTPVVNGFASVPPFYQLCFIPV
# Sequence of Mitogen-activated protein kinase 1 (Homo sapiens) (P28482 whole entry, looked up): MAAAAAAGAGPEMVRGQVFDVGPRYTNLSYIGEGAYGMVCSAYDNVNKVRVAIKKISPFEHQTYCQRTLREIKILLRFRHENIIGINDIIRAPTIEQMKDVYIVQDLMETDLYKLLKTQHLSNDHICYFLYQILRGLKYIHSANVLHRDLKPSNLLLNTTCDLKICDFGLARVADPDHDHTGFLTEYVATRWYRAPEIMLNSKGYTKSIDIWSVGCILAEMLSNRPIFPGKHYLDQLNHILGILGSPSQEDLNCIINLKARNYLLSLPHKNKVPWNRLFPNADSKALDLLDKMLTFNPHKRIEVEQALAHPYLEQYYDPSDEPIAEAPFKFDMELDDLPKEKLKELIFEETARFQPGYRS
smiles,measurement,setting,value
CN(CCc1c[nH]c2ccccc12)C(=O)c1ccc(-c2ccccc2)cc1,bioavailability,[1],9.6%
same,inhibition,[2],inactive
same,Activity,A549 [3],89%
same,Activity,[4],Active
same,Activity,[5],9%
same,Activity,NCI-H460,Dose-dependent effect
same,Activity,MiaPaCa [6],Active
same,inhibition,[7],inactive
same,half-life,[8],19.8 min
same,Activity,A549 [9],tde
same,Activity,MiaPaCa [10],inactive
same,Activity,[11],31%
same,Activity,A549 [12],4%
same,IC50,[13],> 500 µM
same,inhibition,[14],inactive
same,solubility,[15],5 µg/mL
same,inhibition,[16],inactive
same,Activity (milli optical density/minute),Tubulin (Homo sapiens) [17],2.1
same,inhibition,[18],inactive
same,Activity,[19],2%
same,IC50,[20],4 µM
same,inhibition,[21],inactive
same,Activity,BNL-CL2,Active
same,Activity,[22],34%
same,inhibition,[23],inactive
same,solubility,[24],125 µg/mL
same,clearance,[25],88.3 mL/min/kg
same,Activity,NCI-H358 [26],16%
same,inhibition at 10 µM,CYP2C9,51%
same,inhibition at 1.4 µM,A549 [27],50%
same,Activity,NCI-H358 [28],10%
same,Activity (milli optical density/minute),Tubulin (Homo sapiens) [29],6.2
same,efflux ratio,[30],1.1
same,inhibition,LS174T,Active
